The results in this text go back to ChEMBL document CHEMBL1140098, “Dipeptide boronic acid inhibitors of dipeptidyl peptidase IV: determinants of potency and in vivo efficacy and safety” (J Med Chem, 2008).

One data set relates to Mus musculus. Put plainly: Reduction of glucose level in po dosed C57BL/6 mouse by oral glucose tolerance test. The data set is classed as functional, organism-based. In a few lines:
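Male C57BL/6 mice, 7-8 per group, fasted 20 h, given vehicle or inhibitor by oral gavage at various doses. Oral glucose challenge (5 g/kg) 60 min later. Blood glucose read at 5 time points over 120 min.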

The subject of data set [1] is Rattus norvegicus. The data set is described as follows: Inhibition of DPP4 in po dosed Sprague-Dawley rat plasma after 24 hrs. The data set is classed as functional, organism-based. In a few lines:
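Sprague-Dawley rats, 4-6 per inhibitor, single oral gavage dose across a dose range. Plasma DPP-IV activity sampled 6 times over 24 h post-dose. Percent change derived by comparing each treated sample's plasma activity with its own predose activity.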

Data set [2] relates to Rattus norvegicus. Put plainly: Toxicity in po dosed Sprague-Dawley rat assessed as maximum tolerated dose relative to Val-boroPro. The data set is classed as organism-based. Conditions: in vivo.
For the next data set, the target named is Dipeptidyl peptidase 4 (Homo sapiens, UniProt P27487). Put plainly: Inhibition of human placental DPP4.
Sequence of Dipeptidyl peptidase 4 (P27487 whole entry): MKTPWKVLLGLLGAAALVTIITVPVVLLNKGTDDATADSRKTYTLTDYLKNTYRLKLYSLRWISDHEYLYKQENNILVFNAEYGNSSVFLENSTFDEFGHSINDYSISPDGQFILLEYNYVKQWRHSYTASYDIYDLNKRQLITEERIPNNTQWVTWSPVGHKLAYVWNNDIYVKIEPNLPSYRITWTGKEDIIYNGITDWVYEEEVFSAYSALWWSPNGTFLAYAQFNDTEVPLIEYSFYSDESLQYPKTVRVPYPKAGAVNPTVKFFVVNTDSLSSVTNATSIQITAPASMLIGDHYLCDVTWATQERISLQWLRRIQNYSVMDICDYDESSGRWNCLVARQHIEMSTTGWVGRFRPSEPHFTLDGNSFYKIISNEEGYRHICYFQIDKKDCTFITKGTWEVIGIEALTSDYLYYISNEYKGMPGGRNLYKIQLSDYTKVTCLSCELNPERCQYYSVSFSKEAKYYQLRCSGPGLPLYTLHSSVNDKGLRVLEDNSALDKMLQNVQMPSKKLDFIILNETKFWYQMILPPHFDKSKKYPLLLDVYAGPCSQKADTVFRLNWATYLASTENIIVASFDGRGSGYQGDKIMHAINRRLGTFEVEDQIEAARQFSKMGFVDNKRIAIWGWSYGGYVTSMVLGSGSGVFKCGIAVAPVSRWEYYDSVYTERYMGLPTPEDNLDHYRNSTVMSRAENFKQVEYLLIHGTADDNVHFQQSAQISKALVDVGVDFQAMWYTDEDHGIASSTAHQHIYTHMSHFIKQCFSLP
Data set [3] can be described thus: Toxicity in po dosed Sprague-Dawley rat assessed as maximum tolerated dose. Conditions: in vivo. It counts as organism-based. The procedure, abridged: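 Sprague-Dawley rats given escalating single doses; animals observed for adverse signs; lethargic or dead animals necropsied; maximum tolerated dose taken as the highest dose without adverse effects.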
A short description of data set [4]: Therapeutic index, ratio of MTD to drug level causing maximal reduction of glucose AUC in po dosed Sprague-Dawley rat. The following applies: in vivo.
Data set [5] deals with Rattus norvegicus. Put plainly: Inhibition of DPP4 in Sprague-Dawley rat plasma at 6 mg/kg, po after 4 hrs. Conditions: read-out: INH.

Some results are limits rather than exact numbers.

As for `CC(C)[C@H](N)C(=O)N1CCC[C@H]1B(O)O` [TALABOSTAT], the figures for the Activity entry in the data set with Mus musculus, in the data set on Rattus norvegicus [1] and with Rattus norvegicus [2] were “Dose-dependent effect”, “Dose-dependent effect” and 1, respectively.

As usually defined, the Ki is the equilibrium dissociation constant of an inhibitor or competing ligand from its target. Read a low Ki as a stronger hold on the target. Regarding `NCC(=O)N1CCC[C@H]1B(O)O`, the affinity at Dipeptidyl peptidase 4, expressed as Ki, was 0.4 nM.

For orientation: MTD means the highest dose tested that stayed within the study's limit of toxicity. As for `CC[C@@H](C)[C@H](N)C(=O)N1CCSC1`, the MTD in data set [3] is under 300 mg/kg. In addition, the Activity with Rattus norvegicus [2] is on record as under 12000. For the same compound, the selectivity ratio in data set [4] is under 15.

Regarding `C[C@H](N)C(=O)N1CCC[C@H]1B(O)O`, the results for the Activity result in the data set with Mus musculus, in the data set with Rattus norvegicus [1] and with Rattus norvegicus [2] were “Dose-dependent effect”, “Dose-dependent effect” and 200, respectively.

Consider `N[C@@H](CCC(=O)O)C(=O)N1CCC[C@H]1B(O)O`, for which the Ki at Dipeptidyl peptidase 4 amounted to 1.8 nM.

On to `CC[C@H](C)[C@H](N)C(=O)N1CCSC1`, for which the MTD in data set [3] was over 700 mg/kg. The Activity in the data set with Rattus norvegicus [2] was over 28000. In addition, the selectivity ratio in data set [4] is over 35.

`CC(=O)N[C@H](C(=O)N1CCC[C@H]1B(O)O)C(C)C` showed a Ki on Dipeptidyl peptidase 4 of 3300 nM.

Turning to `C[C@H](NC(=O)[C@@H](N)CCC(=O)O)B(O)O`, the Activity entry is “Dose-dependent effect” with Mus musculus, “Dose-dependent effect” in the data set on Rattus norvegicus [1] and 20000 in the data set with Rattus norvegicus [2]. In the data set with Rattus norvegicus [5], the inhibition in vivo at 6 mg/kg stood at 80%. For the same compound, the MTD in data set [3] is over 500 mg/kg.
